In PubChem BioAssay AID2607 (Broad Institute, 2010):

System: DRD fibroblasts (non-viral oncogenic) viability, Alamar Blue fluorescence, 48 h
Experiment: killing of non-viral oncogenic fibroblasts – cell-based, fluorescence, Alamar Blue, powder samples, dose response (AID 2607)
How it was run: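 Detection: Alamar blue fluorescence, excitation 544 nm, emission 590 nm | Material: DRD fibroblasts | Input: 1000 DRD cells per well | Doses: 2-fold series, 0.01–5.33 µg/mL final | Times: 48 h compound exposure, 37 °C, then ~16 h alamar blue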

Q: `COc1ccc(CN(CCC(c2ccccc2)c2ccc(OC(C)C)cc2)C(=O)CCl)cc1OC` (centres undefined) was tested. Which EC50 did it give?
A: 622 nM

Q: With `COc1ccc(N(C(=O)CCl)C(C(=O)NCCc2ccccc2)c2cccs2)cc1` (centres undefined) as the compound, how does the EC50 read?
A: 214 nM

Q: How did the EC50 turn out when `CCOc1ccc(Nc2nc(N)nc(CCl)n2)cc1` was run?
A: 183 nM

Q: With `O=C(CCl)N=c1sccn1Cc1ccccc1Cl` as the compound, how does the EC50 read?
A: 183 nM

Q: How did the EC50 turn out when `COc1ccc(C(C(=O)NC2CCCCC2)N(C(=O)CCl)c2cccc(Cl)c2)cc1` (centres undefined) was run?
A: 137 nM

Q: Which EC50 does the source give for `COc1cccc(N(C(=O)CCl)C(C(=O)NCCc2ccccc2)c2cccs2)c1` (centres undefined) here?
A: 145 nM

Q: For `COc1ccc(C(C(=O)NC2CCCCC2)N(C(=O)CCl)c2ccc(C)cc2)cc1` (centres undefined), which EC50 is on record?
A: 143 nM

Q: For `COc1ccc(N(C(=O)CCl)C(C(=O)NCCc2ccccc2)c2cccs2)cc1Cl` (centres undefined), which EC50 is on record?
A: 34 nM

Q: `Cc1ccc(C2CC(c3cccs3)=NN2C(=O)CCl)cc1` (centres undefined) was tested. Which EC50 did it give?
A: 1210 nM

Q: For `Nc1nc(CCl)nc(Nc2ccc3ccccc3c2)n1`, which EC50 is on record?
A: 82 nM

Q: How did the EC50 turn out when `COC(=O)[C@@H]1Cc2c([nH]c3ccccc23)C(C)(C)N1C(=O)CCl` was run?
A: 467 nM

Q: For `Cc1ccc(N(C(=O)CCl)C(C(=O)NC2CCCCC2)c2cccnc2)cc1C` (centres undefined), which EC50 is on record?
A: 147 nM

Q: For `C=CCOc1ccccc1CN(C(=O)CCl)c1ccc2c(c1)OCO2`, which EC50 is on record?
A: 1140 nM

Q: `CCCCCCCN(C(=O)CCl)c1cccc(C)c1` was tested. Which EC50 did it give?
A: 171 nM
